Experimental data published in ChEMBL document CHEMBL1133558, “Structural determinants of AMPA agonist activity in analogues of 2-amino-3-(3-carboxy-5-methyl-4-isoxazolyl)propionic acid: synthesis and pharmacology” (J Med Chem, 2000).

Columns and labels:
[1] = target: T1, Glutamate receptor ionotropic, AMPA (Rattus norvegicus, UniProt P19490+P19491+P19492+P19493); experiment: Inhibition of [3H]AMPA binding to rat brain membranes.; assay type: cell membranes, Membrane
Glutamate NMDA receptor [2] = experiment: Inhibition of [3H]CPP binding to rat brain membranes.; assay type: cell membranes, Membrane
[3] = target: Glutamate receptor ionotropic, kainate; experiment: Inhibition of [3H]-Kainic acid binding to rat brain membranes.; assay type: cell membranes, Membrane
[4] = target: T1, Glutamate receptor ionotropic, AMPA; experiment: Agonistic activity electrophysiologically against AMPA using rat cortical wedge preparation; assay type: functional
Glutamate NMDA receptor [5] = experiment: Tested in vitro for the antagonistic activity electrophysiologically against NMDA using rat cortical wedge preparation; assay type: functional
Method in brief: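 Rat cortical wedge preparation. The cortex was superfused with Mg²⁺-free Krebs buffer and the corpus callosum with Mg²⁺- and Ca²⁺-free Krebs buffer, at 25 °C. Compounds were added to the cortical superfusate, and the potential difference between the electrodes was recorded on a chart recorder.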

[6] = target: Glutamate receptor ionotropic, NMDA (Rattus norvegicus); experiment: Tested in vitro for the antagonistic activity electrophysiologically against NMDA using rat cortical wedge preparation

Row | Compound | IC50 [1] [µM] | IC50 (Glutamate NMDA receptor [2]) [µM] | IC50 [3] [µM] | EC50 [4] [µM] | IC50 (Glutamate NMDA receptor [5]) [µM] | IC50 [6] [µM]
1 | COc1noc(C(=O)O)c1CC(N)C(=O)O (centres undefined) | 0.11 | > 100 | > 100 | 1.2 | – | –
2 | NC(Cc1c(C(=O)O)on(Cc2ccccc2)c1=O)C(=O)O (centres undefined) | > 100 | > 100 | > 100 | – | 704 | –
3 | Cn1oc(C(=O)O)c(CC(N)C(=O)O)c1=O (centres undefined) | > 100 | > 100 | > 100 | > 1000 | – | –
4 | CCCCCOc1noc(C(=O)O)c1CC(N)C(=O)O (centres undefined) | > 100 | > 100 | > 100 | 1000 | – | –
5 | NC(Cc1c(OCc2ccccc2)noc1C(=O)O)C(=O)O (centres undefined) | > 100 | > 100 | > 100 | > 1000 | – | –
6 | CCCCOc1noc(C(=O)O)c1CC(N)C(=O)O (centres undefined) | > 100 | > 100 | > 100 | 406 | – | –
7 | CCOc1noc(C(=O)O)c1C/N=c1\c(O)c(O)c1=N | > 100 | 76 | > 100 | – | – | 603

Other lines, results leading:

Row | IC50 [1] [µM] | IC50 (Glutamate NMDA receptor [2]) [µM] | IC50 [3] [µM] | EC50 [4] [µM] | IC50 (Glutamate NMDA receptor [5]) [µM] | IC50 [6] [µM] | Compound
8 | 7.2 | > 100 | > 100 | 40 | – | – | C=CCOc1noc(C(=O)O)c1CC(N)C(=O)O (centres undefined)
9 | > 100 | > 100 | > 100 | 500 | – | – | C/C=C/COc1noc(C(=O)O)c1CC(N)C(=O)O (centres undefined)
10 | > 100 | > 100 | > 100 | > 100 | – | – | CCOc1noc(-c2nc[nH]n2)c1CC(N)C(=O)O (centres undefined)
11 | 5.5 | > 100 | > 100 | 37 | – | – | CC(C)Oc1noc(C(=O)O)c1CC(N)C(=O)O (centres undefined)
12 | > 100 | > 100 | > 100 | > 1000 | – | – | NC(Cc1c(O)noc1C(=O)O)C(=O)O (centres undefined)
13 | 1 | > 100 | > 100 | 4.8 | – | – | CCOc1noc(C(=O)O)c1CC(N)C(=O)O (centres undefined)
14 | > 100 | > 100 | > 100 | > 500 | – | – | CCn1oc(C(=O)O)c(CC(N)C(=O)O)c1=O (centres undefined)
15 | 14 | > 100 | > 100 | 79 | – | – | CCCOc1noc(C(=O)O)c1CC(N)C(=O)O (centres undefined)
16 | > 100 | > 100 | > 100 | 2000 | – | – | CCOc1noc(-c2nn[nH]n2)c1CC(N)C(=O)O (centres undefined)
